Assay outcomes from PubChem BioAssay.
B2AR ag – activates human beta-2 adrenergic receptor causing internalization. 0.43% of 340,000 active. AID 504454. response, % (no concentration beside the values). Am2.2-beta2AR cells, FAP receptor internalization, flow cytometry. P07550;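 active = response above a set limit, near 3 SD of response in nonfluorescent compounds, cut at about 42% in these data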
Target sequence (P07550 whole entry, looked up): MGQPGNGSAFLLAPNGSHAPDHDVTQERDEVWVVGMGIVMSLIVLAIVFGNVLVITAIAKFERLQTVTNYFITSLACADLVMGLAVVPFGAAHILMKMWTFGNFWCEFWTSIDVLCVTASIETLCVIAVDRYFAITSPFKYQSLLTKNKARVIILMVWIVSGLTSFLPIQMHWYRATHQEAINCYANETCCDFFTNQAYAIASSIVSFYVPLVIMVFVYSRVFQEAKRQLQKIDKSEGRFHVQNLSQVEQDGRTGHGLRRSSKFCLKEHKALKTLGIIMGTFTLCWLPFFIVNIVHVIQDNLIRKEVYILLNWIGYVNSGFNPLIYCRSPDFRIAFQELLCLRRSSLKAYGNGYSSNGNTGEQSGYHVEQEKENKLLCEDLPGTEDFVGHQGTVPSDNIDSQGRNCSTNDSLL
CHOP inhibitor – inhibitors of CHOP induction in ER stress response. CHO-K1 CHOP-promoter luciferase, tunicamycin-induced, 15-18 h. inhibition, % at 10 µM. 3.8% of 220,000 active;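 active = compounds that reduced the stress-induced luciferase reporter signal by more than about 70% of percent inhibition, limit read from the data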;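 note: 0% = tunicamycin plus vehicle and 100% = wells without tunicamycin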
VLA-4 inh – inhibition in a human VLA-4 binding assay; P13612; VLA-4 expressing cells, ligand binding flow cytometry; inhibition, % (about 7 µM as worked out from the volumes in the protocol); 0.2% of 330,000 active; in the data active = inhibition above about 50%
CHOP UPR activ – apoptotic UPR (CHOP) activation; CHO-CHOP luciferase reporter, luminescence; percent of tunicamycin response over DMSO baseline; AID 449763; 0.34% of 330,000 active; activation, % at 10 µM;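 active = at 10 µM dose, activation of 40% or more, normalized to positive control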;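 note: 100% = tunicamycin at 10 µg/mL and 0% = DMSO alone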
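System: CHO CHOP reporter cells. Amount: 500 cells per well. Buffer or medium: F12 medium, 10% FBS. Compound dosing: one dose, 10 µM in 0.5% DMSO. Incubation: 6 h compound exposure at 37 °C after overnight seeding. Technique: Steady-Glo luciferase luminescence. Benchmarks: tunicamycin and DMSO controls.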
UPR XBP1 act – activators of adaptive arm of unfolded protein response (XBP1) | 0.33% of 330,000 active | activation, % at 20 µM | CHO-XBP1 luciferase reporter, IRE1-XBP1 UPR activation, luminescence; percent of tunicamycin response, DMSO as zero | AID 463104;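 active = versus positive control, 20 µM dose yields 30% or more activation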;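 note: 100% = tunicamycin at 10 µg/mL and 0% = DMSO only wells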
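assay system = CHO-XBP1 luciferase reporter cells | amount = 1000 cells/well | buffer or medium = F12 plus 10% FBS | compound dosing = single point, 20 µM final compound, 1% DMSO | incubation = 16-18 h cell attachment at 37 °C, then 6 h compound exposure | detection = Steady-Glo luminescence read | controls = tunicamycin 10 µg/mL and vehicle-only wells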
The depositor's hits bear a star; i = inactive; x = no result given; ! = a repeat was not active. The full list was thinned out, with hits kept by preference.

SMILES	B2AR ag	CHOP inhibitor	VLA-4 inh	CHOP UPR activ	UPR XBP1 act
O=C(CSc1nncs1)NNC(=O)c1ccco1	-4	x	7	0	-1
COc1cccc(CC(=O)Nc2cccc3ccccc23)c1	2	x	-8	1	-2
COc1ccccc1-c1nn2c(=O)cc(C)nc2s1	7	-25	0	5	4
CCN(CC)c1nc(Nc2ccc([N+](=O)[O-])cc2)nc(N(CC)CC)n1	26	x	4	2	-6
COc1ccc([N+](=O)[O-])cc1NC(=O)CCN1CCOCC1	-1	x	5	-1	-1
CC1(C)C(C=C(Cl)Cl)C1C(=O)N1CCN(c2ccccc2)CC1 (centres undefined)	2	78*	10	1	-2
O=C(Cc1ccc(Cl)cc1Cl)Nc1cccc(S(=O)(=O)Nc2ccccc2F)c1	14	87*	33	0	-4
COc1ccc2c(c1)c1nc3ccccc3nc1n2Cc1ccc(OC)c(OC)c1	-5	85*	-193	x	x
CCN(CC)CCNC(=O)c1ccc(NC(=O)Nc2cccc3ccccc23)cc1	23	x	6	-1	2
Cc1cc(C(=O)N2CCN(Cc3ccc4c(c3)OCO4)CC2)on1	-1	21	22	0	-1
Cn1cc(CNC(=O)C2CCC(=O)N(Cc3ccccc3F)C2)cn1 (centres undefined)	-3	x	-11	0	-5
O=C(Oc1cccc(Nc2ncnc3ccccc23)c1)c1ccccc1Cl	1	87*	-1	5	1
COc1cc(OC)c(OC)cc1CNC(=O)c1cc(S(=O)(=O)N(C)c2ccccc2OC)ccc1C	-1	x	x	x	x
CCCN(CCC)S(=O)(=O)c1ccc(C(=O)Nc2nnc(-c3cc(OC)cc(OC)c3)o2)cc1	13	85*	22	11	5
Cc1cccc(/C=N/NC(=O)c2cc(-c3cccnc3)nc3c2c(C)nn3-c2ccccc2)c1	103*	25	-9	-1	0
C(=N\Nc1nc(-c2ccccc2)cs1)/c1cccnc1	-14	42	-8	4	-1
CSC(=O)NC12CC3CC(CC(C)(C3)C1)C2	-3	78*	15	2	-1
CCOC(=O)c1ccc(NC(=O)Cn2nnc(-c3ccc(F)cc3)n2)cc1	18	81*	-1	-5	0
c1ccc(NC2=NCCN2CCCC2CCCC2)cc1	3	x	41	0	0
COc1ccc(NC(=O)c2cc(-c3cc(C)ccc3O)n[nH]2)cc1Cl	11	78*	8	0	5
CC(C)COc1cccc(-c2cc(C(=O)Nc3ccon3)c3ccccc3n2)c1	31	x	-3	-2	-2
CC(C)CCOc1ccc(/C=C2\CCn3c2nc2cc(C(=O)O)ccc2c3=O)cc1	17	90*	x	x	x
O=C(Nc1ccc(/C=C/c2nc3ccccc3o2)cc1)c1cccc(C(F)(F)F)c1	11	93*	-4	3	12
c1ccc2c(c1)oc1c(N3CCOCC3)ncnc12	-10	10	5	3	2
NC1=NC(=O)/C(=C/c2c(OS(=O)(=O)c3ccc(Cl)cc3)ccc3ccccc23)S1	-10	94*	4	3	0
SMILES	B2AR ag	CHOP inhibitor	VLA-4 inh	CHOP UPR activ	UPR XBP1 act
Oc1cccc(/C=N/N2CCN(C3c4ccccc4-c4ccccc43)CC2)c1	0	-5	6	-1	1
Cc1ccc2nc(-c3ccc(NC(=O)CN(c4ccccc4C)S(C)(=O)=O)cc3)sc2c1	22	70*	33	5	-4
O=[N+]([O-])c1ccc(NC(=S)N2CCN(c3ccc(F)cc3)CC2)cc1	-2	84*	16	-3	-2
O=C(c1ccccc1)c1coc2c1C(=O)c1ccccc1C2=O	-3	18	13	0	4
CC(NC1CCCC1)c1ccccc1 (centres undefined)	-1	16	4	0	-4
Cc1ccc2nc(-c3cccc(NS(C)(=O)=O)c3)cc(-c3ccccc3)c2c1	2	85*	7	1	0
COCCn1c(C)cc(/C=C2/NC(=O)N(c3cccc(Cl)c3)C2=O)c1C	1	71*	5	3	2
NC(=O)c1sc2nc3c(c(-c4cccs4)c2c1N)CCCC3	x	76*	x	x	x
Nc1nc(=O)n(C2CCCO2)cc1Br (centres undefined)	1	x	x	x	x
CCCN(CC(=O)Nc1ccccc1OC)C(=O)c1cccc(S(=O)(=O)Nc2ccc(OC)cc2)c1	5	x	5	-1	3
Cc1ccccc1C(=O)N1CCC(n2nccc2NC(=O)CCOc2ccccc2)CC1	0	x	-7	2	-2
CCOc1ccc2nc(N3CCCC(C(=O)NCC4CCCO4)C3)sc2c1 (centres undefined)	9	1	-1	3	4
Oc1ccccc1N=Nc1ccccc1O	-7	73*	x	x	x
O=C1COc2ccc(C(=O)CSc3nnnn3-c3ccccc3)cc2N1	-2	14	3	0	0
Cc1ccc(Cl)cc1N1CCN(C(=O)c2cc3c(=O)n(C)c4ccccc4c3n2C)CC1	26	88*	-35	6	8
Cc1ccc2cc3cc(C(=O)N4CCN(Cc5ccccc5)CC4)sc3nc2c1	4	74*	-4	1	-2
COC(=O)[C@H](CCSC)NC(=O)Cn1cnc(C(=O)Nc2ccc(C)c(C)c2)n1	4	x	x	3	-1
C=CCNC(=O)CN(c1ccc(F)c(Cl)c1)S(C)(=O)=O	5	79*	-6	-2	-1
CCOCCCNc1nc2c(C)cccn2c(=O)c1/C=C1\SC(=S)N(CC(C)C)C1=O	x	33	i	1	2
Cc1sc2ncnc(SCc3ccco3)c2c1C	-2	71*	-4	-1	-2
CC1=C(C(=O)NC2CC(C)(C)Cc3c2cnn3-c2cccc(F)c2)OCCO1 (centres undefined)	0	x	-101	-2	-3
CC(=O)Nc1ccc(-c2cc(NC(C)=O)n(-c3ccccc3)n2)cc1	-14	-10	7	0	0
O=C1CCC(/C=C/c2ccccc2)=NN1Cc1ccccc1Cl	43*	43	12	2	-1
COc1nc(N2CCCCCC2)nc(N2CCCCCC2)n1	15	88*	0	-2	3
CCc1ccc(-n2cnc3cc(C(=O)NCC(OC)OC)ccc32)cc1	-1	x	4	2	-6
Cc1ccccc1OCc1nc2ccccc2c(=O)n1/N=C/c1cn[nH]c1-c1ccccc1	16	85*	-4	4	3
O=C(Nc1nc2ccccc2n1Cc1ccccc1)c1ccc(COc2ccccc2[N+](=O)[O-])o1	-5	45	14	-1	-1
CNc1nc(Cl)nc2ncn(C)c12	-7	x	x	x	x
CCCCN(C(=O)NC(=O)Nc1cccc(C)c1C)S(C)(=O)=O	10	81*	4	0	-2
